Results as given in ChEMBL document CHEMBL4184339, “NMR Biochemical Assay for Oxidosqualene Cyclase: Evaluation of Inhibitor Activities on Trypanosoma cruzi and Human Enzymes” (J Med Chem, 2018).

Legend:
[1] = Inhibition of Trypanosoma cruzi strain CL Brener C-terminal His6-tagged OSC expressed in Pichia pastoris GS115 using 2,3-oxidosqualene as substrate after 20 mins by 1H NMR method
Summary of the method: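 T. cruzi OSC was expressed in Pichia pastoris GS115, first grown in BMGY ([…]glycerol) at 30 °C for 3 days and then induced in BMMY (1% methanol) at 25 °C for 2 days. Cells were homogenized in Tris-HCl pH 7.5 with 250 mM NaCl. Purification buffers contained 0.2% Triton X-100 or 0.2–1.2% β-octylglucoside. The substrate, 2,3-oxidosqualene, was in 10 mM sodium phosphate buffer with varied inhibitor. Reactions started with 19 nM enzyme (final) and ran at 37 °C for 20 min. Lanosterol was quantified by 1H NMR with factor analysis, and IC50 was taken from a fit of the first-factor score.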

[2] = target: T1, Lanosterol synthase (Homo sapiens, UniProt P48449); assay: Inhibition of human C-terminal His6-tagged OSC expressed in Pichia pastoris GS115 using 2,3-oxidosqualene as substrate after 90 mins by 1H NMR method
T1 sequence (P48449 whole entry): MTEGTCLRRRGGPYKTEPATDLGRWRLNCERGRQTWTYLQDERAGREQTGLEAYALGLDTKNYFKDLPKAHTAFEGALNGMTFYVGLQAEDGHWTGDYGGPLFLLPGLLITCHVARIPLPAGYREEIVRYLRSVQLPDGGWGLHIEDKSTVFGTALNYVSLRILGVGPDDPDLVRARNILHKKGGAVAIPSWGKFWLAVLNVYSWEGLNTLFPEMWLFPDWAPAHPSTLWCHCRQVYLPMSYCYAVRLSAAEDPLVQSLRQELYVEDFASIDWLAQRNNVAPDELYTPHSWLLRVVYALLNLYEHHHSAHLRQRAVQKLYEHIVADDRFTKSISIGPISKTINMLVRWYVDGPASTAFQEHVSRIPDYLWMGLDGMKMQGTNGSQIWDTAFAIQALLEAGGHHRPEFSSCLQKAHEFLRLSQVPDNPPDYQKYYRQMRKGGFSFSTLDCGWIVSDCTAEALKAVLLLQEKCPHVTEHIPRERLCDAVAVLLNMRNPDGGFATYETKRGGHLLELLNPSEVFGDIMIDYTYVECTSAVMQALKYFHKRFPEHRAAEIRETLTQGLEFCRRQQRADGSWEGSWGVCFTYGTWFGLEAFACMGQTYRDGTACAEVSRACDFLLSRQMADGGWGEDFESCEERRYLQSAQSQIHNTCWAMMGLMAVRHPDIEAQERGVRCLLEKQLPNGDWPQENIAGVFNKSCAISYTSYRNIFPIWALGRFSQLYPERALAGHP
Summary of the method: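 Human OSC was expressed in Pichia pastoris GS115 using BMGY at 30 °C for 3 days, then BMMY methanol induction at 25 °C for 2 days. Purification included a Superdex 200 step, with buffers containing 0.2% Triton X-100 or 0.2–0.8% β-octylglucoside. Product was measured by NMR with factor analysis, and IC50 was fitted from the first-factor score.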

[3] = Selectivity ratio of IC50 for human C-terminal His6-tagged OSC to IC50 for Trypanosoma cruzi strain CL Brener C-terminal His6-tagged OSC
[4] = system: Trypanosoma cruzi; assay: Antiparasitic activity against epimastigote stage of Trypanosoma cruzi Tulahuen assessed as inhibition of parasite proliferation after 48 hrs by Alamar Blue assay; assay type: functional, organism-based
Summary of the method: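 Epimastigotes (one million per assay) were cultured in LIT medium with 10% newborn calf serum and co-incubated with compound. Afterwards, alamarBlue was added and fluorescence was read as a measure of viability.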

[5] = system: Trypanosoma cruzi; assay: Parasiticidal activity against amastigote stage of Trypanosoma cruzi Tulahuen infected in mouse brain fibroblast assessed as time duration of effect at 9.6 microM preincubated for 5 days followed by another 10 days incubation with fresh compound; assay type: functional
[6] = system: Trypanosoma cruzi; assay: Parasiticidal activity against amastigote stage of Trypanosoma cruzi Tulahuen infected in mouse brain fibroblast assessed as time duration of effect at 19.2 microM preincubated for 5 days followed by another 10 days incubation with fresh compound; assay type: functional
[7] = system: Trypanosoma cruzi; assay: Parasiticidal activity against amastigote stage of Trypanosoma cruzi Tulahuen infected in mouse brain fibroblast assessed as time duration of effect at 10.9 microM preincubated for 5 days followed by another 10 days incubation with fresh compound; assay type: functional
[8] = system: Trypanosoma cruzi; assay: Parasiticidal activity against amastigote stage of Trypanosoma cruzi Tulahuen infected in mouse brain fibroblast assessed as time duration of effect at 21.8 microM preincubated for 5 days followed by another 10 days incubation with fresh compound; assay type: functional

SMILES	IC50 [1] [nM]	IC50 [2] [nM]	Ratio IC50 [3]	IC50 [4] [nM]	Time [5] [days]	Time [6] [days]	Time [7] [days]	Time [8] [days]
C=CCN(C)Cc1ccc(N2CCC(N(C)S(=O)(=O)c3ccc(Cl)cc3)CC2)cc1.Cl.Cl	42	16	0.38	110	62	80		
CN(C)Cc1ccc(N2CCC(N(C)S(=O)(=O)c3ccc(Cl)cc3)CC2)cc1	140	230	1.6					
CN(C)CCOc1ccc(OC2CCN(S(=O)(=O)c3ccc(F)cc3)CC2)cc1.Cl	44	120	2.7	2150			21	29
O=C(Cn1ccnc1[N+](=O)[O-])NCc1ccccc1 [BENZNIDAZOLE]					35	53		
C=CCN(C)CCCCCCOc1ccc(C(=O)c2ccc(Br)cc2)c(F)c1	13							
